Compound activity (PubChem BioAssay)
Shown are actives, neighbours in structure and some others; about 4.6% of the full set was active somewhere.
OX1R antag-1: blocks the human orexin 1 receptor; O43613; CHO/OX1R cells, Fluo-8 calcium fluorescence, orexin A; inhibition, % at 5 µM; 330,000 tested, 0.43% active; AID 434989;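 active means inhibition above its plate's threshold, mean inhibition of all tested compounds on the plate plus 3 SD, cut at about 37% in these data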
Target sequence (O43613 whole entry, looked up): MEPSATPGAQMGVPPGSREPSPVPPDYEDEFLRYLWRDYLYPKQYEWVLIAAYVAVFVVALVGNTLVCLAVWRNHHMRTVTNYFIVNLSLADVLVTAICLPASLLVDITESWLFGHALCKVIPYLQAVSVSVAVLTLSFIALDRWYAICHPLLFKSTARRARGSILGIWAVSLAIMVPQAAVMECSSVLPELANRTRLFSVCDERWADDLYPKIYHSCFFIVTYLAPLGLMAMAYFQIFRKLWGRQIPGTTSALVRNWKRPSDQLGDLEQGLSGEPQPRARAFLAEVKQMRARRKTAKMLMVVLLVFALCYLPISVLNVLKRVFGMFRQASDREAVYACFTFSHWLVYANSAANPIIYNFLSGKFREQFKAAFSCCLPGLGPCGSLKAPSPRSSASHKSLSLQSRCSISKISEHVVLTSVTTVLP
CHO parental Ca: counter-screen: ATP calcium response change in parental CHO cells | parental CHO-K1, ATP-induced calcium, Fluo-8 fluorescence | inhibition, % at 5.6 µM | 330,000 tested, 0.63% active;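 active means inhibition above that plate's mean sample inhibition plus 3 SD, cut at about 26% in these data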
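Test system: parental CHO cells; detection: calcium-sensitive Fluo-8 fluorescence; evaluation: percent inhibition of calcium signal; also added: ATP as calcium-mobilizing challenge; repeats: one well per compound; control set: ATP-challenged DMSO wells low, unchallenged DMSO wells high; compound: single nominal dose of 5.6 µM per compound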
TAAR1 antag: human TAAR1 antagonism; Q96RJ0; CHO RD-HGA16 TAAR1, Fluo-8 calcium fluorescence, antagonist; inhibition, % at 3 µM; 360,000 tested, 1.5% active;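 active means inhibition above a per-plate cutoff, the mean inhibition of test compounds on that plate plus 3 SD, cut at about 49% in these data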
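Assay system: CHO-derived RD-HGA16 cells stably expressing human TAAR1 plus Gα16. Timing: 140 s kinetic read after compound, 140 s after agonist. Technique: kinetic Fluo-8 calcium fluorescence measurement. Measure: % inhibition of agonist calcium response.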
OX1R antag-2: OX1R (human) antagonism | OX1R-expressing cells, FRET antagonist read-out | AID 485270 | inhibition, % at 6.6 µM | O43613 | 330,000 tested, 1.8% active; in the data active means inhibition mostly above about 38%, no sharp cut-off; inactive means mostly below about 40%
GPR7 antag: human neuropeptides B/W receptor 1 antagonism. P48145. GPR7-expressing cells, fluorescence antagonist assay. inhibition, % at 4.4 µM. 290,000 tested, 1.1% active; in the data active means inhibition above about 16%, passing the limit was not always enough;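 further: cells stimulated with the agonist NPW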
Target sequence (P48145 whole entry, looked up): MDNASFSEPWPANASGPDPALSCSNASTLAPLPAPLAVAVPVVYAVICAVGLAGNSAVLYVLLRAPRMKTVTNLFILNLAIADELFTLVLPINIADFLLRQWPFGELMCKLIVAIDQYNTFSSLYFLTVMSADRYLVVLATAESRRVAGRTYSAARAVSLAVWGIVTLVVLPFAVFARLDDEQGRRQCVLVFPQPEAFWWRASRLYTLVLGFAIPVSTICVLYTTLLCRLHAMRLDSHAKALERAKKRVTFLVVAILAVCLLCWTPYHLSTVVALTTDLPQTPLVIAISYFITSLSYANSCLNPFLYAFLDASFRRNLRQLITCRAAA
TAAR1 ag: agonists of human TAAR1; 360,000 tested, 0.99% active; CHO RD-HGA16 TAAR1, Fluo-8 calcium fluorescence; vehicle wells 0%, saturating PEA agonist 100%; Q96RJ0; activation, % at 3 µM;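 active means activation above the mean activation of all test compounds in the run plus 3 SD, cut at about 38% in these data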
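Assay system: CHO-derived RD-HGA16 cells with stable Gα16 and human TAAR1; timing: 17-24 h seeding, 75 min 37 °C dye, 30 min RT; read-out: % activation from peak over basal fluorescence ratio, DMSO-to-PEA scaled; measured by: kinetic Fluo-8 calcium fluorescence; benchmarks: low control DMSO, high control PEA (EC100); doses: 3 µM single concentration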
OX1R HTRF confirm: confirmation of human orexin 1 receptor antagonists, HTRF format; shares compounds with OX1R antag-2; OX1R-expressing cells, HTRF antagonist assay; inhibition, % at 6.6 µM; 1,800 tested, 49% active; AID 492964; in the data active means inhibition above about 55%;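 further: CHO cells expressing OX1R stimulated with orexin A at about EC80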
CHO-K1 HTRF: counter-screen for OX1R antagonists: effect in parental CHO-K1 cells. shares compounds with OX1R antag-2. HTRF counterscreen. inhibition, % at 6.6 µM. 1,800 tested, 48% active. AID 493232; in the data active means inhibition above about 17%
nonsel antag count: counter-screen for TAAR1 antagonists: nonselective antagonists | counterscreen cell line, calcium fluorescence, antagonist mode | inhibition, % at 3 µM | 2,400 tested, 77% active | shares compounds with TAAR1 antag | AID 651780; in the data active means inhibition above about 22%;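 further: CHO-Ga16 host cells stimulated with ATP at an EC80 level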
TAAR1 antag conf: human TAAR1 antagonism, confirmed | TAAR1-expressing cells, fluorescence antagonist read-out | inhibition, % at 3 µM | 2,400 tested, 40% active | shares compounds with TAAR1 antag; in the data active means inhibition above about 49%;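 further: CHO-Ga16 host cells challenged with agonist PEA near its EC80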
Ga16 ag counter-1: counter-screen for TAAR1 antagonists: nonselective Ga16 agonists; shares compounds with TAAR1 antag; Ga16-expressing cells, calcium fluorescence, agonist counterscreen; AID 651953; 2,400 tested, 18% active; activation, % at 3 µM; in the data active means activation above about 12%
TAAR1 ag counter: TAAR1 agonism, antagonist counter-screen. activation, % at 3 µM. shares compounds with TAAR1 antag. 2,400 tested, 2% active. hTAAR1 cell line, fluorescence activation, agonist mode. AID 651955; in the data active means activation above about 37%;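 further: CHO cells stably expressing TAAR1 with calcium dye readout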
TAAR1 ag confirm: human TAAR1 agonism, confirmed; CHO RD-HGA16 TAAR1, Fluo-8 calcium fluorescence; scaled: DMSO 0%, maximal phenethylamine 100%; activation, % at 3 µM; shares compounds with TAAR1 ag; 2,400 tested, 82% active; AID 651783;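 active means activation above a cutoff set at the run's mean compound activation plus 3 SD, cut at about 39% in these data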
Ga16 ag counter-2: nonselective agonism, TAAR1 counter-screen; AID 651787; CHO-Ga16 parental, Fluo-8 calcium fluorescence; normalized to maximal ATP response, DMSO zero; activation, % at 3 µM; shares compounds with TAAR1 ag; 2,400 tested, 50% active;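 active means activation above the run cutoff, the mean activation over all tested wells plus 3 SD, cut at about 12% in these data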
TAAR1 desensitize: TAAR1 response desensitization, agonist counter-screen. shares compounds with TAAR1 ag. CHO RD-HGA16 hTAAR1, Fluo-8 calcium, beta-PEA response inhibition. inhibition, % at 3 µM. 2,400 tested, 46% active. AID 651951;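 active means inhibition above the run cutoff, the mean inhibition of all test compounds plus 3 SD, cut at about 49% in these data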;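 further: beta-PEA stimulus applied at its EC80; loss of beta-PEA calcium signal after compound pretreatment read as receptor desensitization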
Ga16 nonsel ant: nonselective Ga16 antagonist in TAAR1 agonist counter-screen | shares compounds with TAAR1 ag | AID 651952 | 2,400 tested, 39% active | CHO-Ga16 ATP-induced calcium, Fluo-8 fluorescence | inhibition, % at 3 µM;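 active means inhibition above the plate's mean compound inhibition plus 3 SD, computed per plate, cut at about 22% in these data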
Each line names hits and unclear results; the compound was inactive in the other large screens (follow-up assays come after a bar, where shown).

O=C1CCN2C=Nc3cccc4ccc1c2c34	OX1R antag-2 92, TAAR1 ag 109 | OX1R HTRF confirm inactive | CHO-K1 HTRF 19 | TAAR1 ag confirm inactive | Ga16 ag counter-2 36 | TAAR1 desensitize inactive | Ga16 nonsel ant inactive
COc1ccc(Cl)cc1N(CC(=O)NCCSc1ccccn1)S(=O)(=O)c1ccccc1	TAAR1 antag 58, OX1R antag-2 79 | OX1R HTRF confirm 80 | CHO-K1 HTRF inactive | nonsel antag count inactive | TAAR1 antag conf inactive | Ga16 ag counter-1 inactive | TAAR1 ag counter inactive
COc1cc(C)nc(OCCNS(=O)(=O)c2cc(C)ccc2C)n1	none
COc1ccc(-c2oc3ccc(N4CCOCC4)cc3c2C#CCO)cc1	TAAR1 antag 58, OX1R antag-2 81 (no result: GPR7 antag) | OX1R HTRF confirm inactive | CHO-K1 HTRF inactive | nonsel antag count 23 | TAAR1 antag conf inactive | Ga16 ag counter-1 inactive | TAAR1 ag counter inactive
CC(C)(C)OC(=O)CNC(=O)c1[nH]cnc1C(=O)NCCCCCN	none (no result: GPR7 antag)
COC(=O)c1ccc(C2C(C(C)=O)=C(O)C(=O)N2CCO)cc1 (centres undefined)	none
CC(=NNC(=S)Nc1ccccc1)c1ccccn1	none (no result: OX1R antag-1, CHO parental Ca, OX1R antag-2, GPR7 antag)
CC(=O)c1cccc(OCc2cc(C(=O)N(C)CCc3cnn(C)c3)no2)c1	none (no result: OX1R antag-1, CHO parental Ca, OX1R antag-2)
O=S(=O)(NCCc1csc(-c2ccccc2)n1)c1ccc2c(c1)OCCO2	OX1R antag-2 83, TAAR1 ag 94 | OX1R HTRF confirm 64 | CHO-K1 HTRF inactive | TAAR1 ag confirm 62 | Ga16 ag counter-2 43 | TAAR1 desensitize inactive | Ga16 nonsel ant 24
O=C(/C=C/c1cccc(Cl)c1)NCCc1ccccc1	none
COc1cc(OC)cc(C(=O)Nc2ccc(-c3nc4ccccc4o3)cc2)c1	TAAR1 antag 64, OX1R antag-2 86 | OX1R HTRF confirm inactive | CHO-K1 HTRF inactive | nonsel antag count 26 | TAAR1 antag conf inactive | Ga16 ag counter-1 inactive | TAAR1 ag counter inactive
O=Nc1c(-c2c(O)[nH]c3cc(Br)ccc23)[nH]c2ccccc12	TAAR1 antag 50, OX1R antag-2 98 | OX1R HTRF confirm 79 | CHO-K1 HTRF 26 | nonsel antag count inactive | TAAR1 antag conf inactive | Ga16 ag counter-1 inactive | TAAR1 ag counter inactive
O=c1c2ccccc2nc(/C=C/c2cc(Br)ccc2O)n1CCCO	TAAR1 antag 58 | nonsel antag count inactive | TAAR1 antag conf inactive | Ga16 ag counter-1 inactive | TAAR1 ag counter inactive
O=C(Nc1ccc(-c2nc3ccccc3[nH]2)cc1)c1ccccc1NS(=O)(=O)c1ccc(F)cc1	TAAR1 antag 78, OX1R antag-2 53 | nonsel antag count 42 | TAAR1 antag conf inactive | Ga16 ag counter-1 inactive | TAAR1 ag counter inactive
COc1ccc(C(CCN2CCOCC2)c2c(O)cc(OC)cc2OC)cc1 (centres undefined)	none (no result: GPR7 antag)
CC1CCCCN1C(=O)c1cc2nc(-c3ccccc3)cc(-c3ccccc3)n2n1 (centres undefined)	none
O=C(CSc1n[nH]c(-c2ccccc2)n1)NC(=O)NCc1ccco1	OX1R antag-2 82 (no result: TAAR1 antag, TAAR1 ag) | OX1R HTRF confirm inactive | CHO-K1 HTRF inactive | Ga16 ag counter-2 inactive | Ga16 nonsel ant inactive
O=C(O)C1C2C=CC(C2)C1C(=O)NCCc1ccncc1 (centres undefined)	none
COC(=O)C1=CN(c2ccc(F)cc2)C(N)=C(C#N)C1c1cccc(OC)c1OC (centres undefined)	none (no result: OX1R antag-1, CHO parental Ca, OX1R antag-2, GPR7 antag)
Cc1cccc(OCC(O)Cn2c(N3CCCCC3)nc3c2c(=O)n(C)c(=O)n3C)c1 (centres undefined)	TAAR1 antag 63.6 | nonsel antag count 29.8 | TAAR1 antag conf inactive | Ga16 ag counter-1 inactive | TAAR1 ag counter inactive
COC(CNC(=O)CNC(=S)N(Cc1ccccc1)Cc1cccnc1)OC	none
CC(=O)C1=C(c2cccc([N+](=O)[O-])c2)N(C(C)=O)n2c(C)nnc2S1	none
O=C1CCN(S(=O)(=O)c2ccccc2)CCN1CCOCc1ccc(Cl)cc1	none (no result: GPR7 antag)
O=C(Nc1cccc(-c2nc3ncccc3o2)c1)c1cc2ccccc2o1	TAAR1 antag 61, OX1R antag-2 105 | OX1R HTRF confirm 92 | CHO-K1 HTRF 19 | nonsel antag count 28 | TAAR1 antag conf 49 | Ga16 ag counter-1 inactive | TAAR1 ag counter inactive
